Source: ChEMBL document CHEMBL4190223, “Natural Products Discovered in a High-Throughput Screen Identified as Inhibitors of RGS17 and as Cytostatic and Cytotoxic Agents for Lung and Prostate Cancer Cell Lines” (J Nat Prod, 2017)
Activity calls are given as the source filed them. The calls are words filed in the database; no cut-off is given here.

Assays:
HEK293 [1] = assay: Inhibition of Galphao interaction with GFP-fused RGS17 (unknown origin) deltaN mutant expressed in HEK293 cells assessed as disruption of RGS17 localization at cell membranes at 100 uM up to 30 mins by confocal microscopic analysis; type: cell-based; conditions: Homo sapiens
Procedure, shortened: (§1)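 HEK293T cells plated at 25 000 per well on poly-D-lysine glass and kept overnight at 37 °C, 5% CO2. Next day cotransfected with hGαo (pcDNA3.1) and GFP-RGS17 N (Lipofectamine 2000). After 24 h, cells moved to serum-free, phenol-red-free DMEM and given compound (final 0.07–0.8% DMSO). Live confocal imaging; ImageJ cross-sectional intensity analysis, each T=final image normalised to the T=0 maximum.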

HEK293 [2] = assay: Inhibition of Galphao interaction with GFP-fused RGS17 (unknown origin) deltaN mutant expressed in HEK293 cells assessed as increase in RGS17 deltaN mutant localization at cytoplasm at 100 uM up to 30 mins by confocal microscopic analysis; type: cell-based; conditions: Homo sapiens; procedure, shortened: as §1
HEK293 [3] = assay: Induction of morphological changes in HEK293 cells assessed as cell shrinkage at 100 uM measured over 30 mins; type: cell-based; conditions: human, hek293, 0.5 h
[4] = target: T1, Regulator of G-protein signaling 17 (Homo sapiens) (UniProt Q9UGC6); assay: Binding affinity to RGS17 (unknown origin) assessed as molecular weight of covalent adduct at 100 uM after 72 hrs by ESI-MS analysis (reference value: 16232 Da)
T1 sequence (whole entry): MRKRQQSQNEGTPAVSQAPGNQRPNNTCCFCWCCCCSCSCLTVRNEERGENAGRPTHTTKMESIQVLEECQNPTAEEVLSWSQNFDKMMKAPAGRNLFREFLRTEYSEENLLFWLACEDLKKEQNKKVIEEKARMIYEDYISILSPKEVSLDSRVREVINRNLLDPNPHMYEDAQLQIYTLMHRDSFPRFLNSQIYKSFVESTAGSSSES
Procedure, shortened: (§2)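 RGS17 N (1ZV4 construct, 20 μM) in 25 mM HEPES, 100 mM NaCl, 5% DMSO, pH 8, incubated with or without 100 μM compound at 4 °C for 72 h. Then dialysed twice against 25 mM NH4HCO3 at 4 °C for 24 h to strip noncovalent ligand, followed by ESI-TOF mass analysis for adducted species.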

[5] = Thiol reactivity of the compound assessed as cysteine adduct formation at 100 uM after 4 hrs in presence of N-Acetylcysteine by Ellman's method; type: physicochemical
Procedure, shortened: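 Ellman assay: N-acetylcysteine (100 μM) incubated with compound (100 μM, 1:1) for 4 h at 37 °C. DTNB (1 mM) then added and absorbance read at 412 nm against N-acetylcysteine alone; N-ethylmaleimide as thiol-reactive control; n = 3.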

[6] = Solubility of the compound in aqueous buffer solution; type: physicochemical
A549 [7] = assay: Growth inhibition of human A549 cells measured every 2 hrs over 6 days by live cell imaging based method; type: functional
Procedure, shortened: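 A549 cells harvested by trypsin, plated at 1000 cells/well in 24-well plates, left overnight to attach, then treated in triplicate with compound or matched DMSO (≤0.2% final). Confluence imaged live every 2 h over 6 days. Change in confluence relative to DMSO plotted against concentration. IC50 taken from a linear regression of each curve at 0.5 relative growth.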

[8] = target: T1, Regulator of G-protein signaling 17 (Homo sapiens); assay: (§3) Inhibition of wild type GST-tagged RGS17 (unknown origin) interaction with biotinylated Galphao after 30 mins in presence of AMF and GDP by AlphaScreen assay
Procedure, shortened: (§4)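 AlphaScreen assay: RGS17 (WT or C117A) on anti-GST beads, 10 nM final, preincubated 30 min with compound (half-log series, 100 μM to 1 nM final). Gαo-biotin on streptavidin beads then added with AMF and GDP, 10 nM final. Negative controls lacked AMF. Data n = 3, run at least in duplicate.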

[9] = target: T2, Regulator of G-protein signaling 17 (Homo sapiens, UniProt Q9UGC6); assay: as §3; procedure, shortened: as §4
T2 sequence (Q9UGC6 whole entry): T1 sequence (whole entry)

[10] = target: T1, Regulator of G-protein signaling 17 (Homo sapiens); assay: Binding affinity to RGS17 (unknown origin) assessed as change in melting temperature by differential scanning fluorimetry
HEK293 [11] = assay: Inhibition of Galphao interaction with GFP-fused RGS17 (unknown origin) deltaN mutant expressed in HEK293 cells assessed as increase in RGS17 deltaN mutant localization at cytoplasm at 10 uM up to 20 mins by confocal microscopic analysis; type: cell-based; conditions: Homo sapiens
Procedure, shortened: (§5)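 HEK293T cells plated at 25 000/well on poly-D-lysine glass-bottom wells and co-transfected (Lipofectamine 2000) with hGαo and N-terminal GFP-fused RGS17 ΔN. After 24 h, switched to serum-free, phenol-red-free DMEM and compound added (0.07–0.8% DMSO final). Imaged by confocal microscopy; cross-sectional fluorescence profiles at T=0 and T=final, each pair normalised to the highest T=0 intensity.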

HEK293 [12] = assay: Inhibition of Galphao interaction with GFP-fused RGS17 (unknown origin) deltaN mutant expressed in HEK293 cells assessed as increase in RGS17 deltaN mutant localization at cytoplasm at 10 uM up to 5 mins by confocal microscopic analysis; type: cell-based; conditions: Homo sapiens; procedure, shortened: as §5
RWPE-1 = assay: Growth inhibition of human RWPE1 cells at 31.6 to 56.2 uM after 1 hr by sulforhodamine B assay; type: cell-based; conditions: rwpe-1, 1 h
HEK293 [13] = assay: Inhibition of Galpha0 interaction with GFP-fused RGS17 (unknown origin) deltaN mutant expressed in HEK293 cells assessed as increase in RGS17 deltaN mutant localization at cytoplasm at 100 uM up to 5 mins by confocal microscopic analysis; type: cell-based; conditions: Homo sapiens; procedure, shortened: as §5
Homo sapiens = species: Homo sapiens; assay: Growth inhibition of human TEM4-18 cells after 1 hr by sulforhodamine B assay; type: functional
PC-3 [14] = assay: Growth inhibition of E-cadherin expressing human PC3 cells transfected with RGS17 at 31.6 to 56.2 uM after 1 hr by sulforhodamine B assay; type: functional, cell-based
[15] = target: T1, Regulator of G-protein signaling 17 (Homo sapiens); assay: Binding affinity to RGS17 (unknown origin) assessed as change in chemical shift perturbations by NMR spectroscopic analysis
[16] = target: T1, Regulator of G-protein signaling 17 (Homo sapiens); assay: Binding affinity to RGS17 (unknown origin) assessed as covalent adduct formation at 100 uM after 72 hrs by ESI-MS analysis; procedure, shortened: as §2
HEK293 [17] = assay: Induction of morphological changes in HEK293 cells assessed as cell shrinkage at 100 uM; type: cell-based; conditions: human, hek293, 100 µM
[18] = target: T1, Regulator of G-protein signaling 17 (Homo sapiens); assay: Inhibition of RGS17 (unknown origin)-mediated CREB phosphorylation
HEK293 [19] = assay: Induction of morphological changes in HEK293 cells assessed as plasma membrane blebbing at 100 uM; type: cell-based; conditions: human, hek293, 100 µM
PC-3 [20] = assay: Growth inhibition of E-cadherin expressing human PC3 cells after 1 hr by sulforhodamine B assay; type: functional, cell-based
[21] = target: Regulator of G-protein signaling 17 (Homo sapiens, UniProt Q9UGC6, C117A); assay: Inhibition of RGS17 (unknown origin) C117A mutant interaction with biotinylated Galphao after 30 mins in presence of AMF and GDP by AlphaScreen assay; procedure, shortened: as §4
Chain of Regulator of G-protein signaling 17 (Homo sapiens, UniProt Q9UGC6, C117A) (Q9UGC6 whole entry C117A): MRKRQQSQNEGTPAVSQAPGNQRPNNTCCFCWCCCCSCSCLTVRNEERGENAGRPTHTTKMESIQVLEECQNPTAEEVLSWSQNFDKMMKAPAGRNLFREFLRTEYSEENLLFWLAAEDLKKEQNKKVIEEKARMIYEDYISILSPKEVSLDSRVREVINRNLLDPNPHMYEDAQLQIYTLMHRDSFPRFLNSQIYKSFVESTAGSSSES

[22] = target: Guanine nucleotide-binding protein G(o) subunit alpha (Homo sapiens) (UniProt P09471); assay: Binding affinity to Galphao (unknown origin) assessed as change in melting temperature by differential scanning fluorimetry
Chain of Guanine nucleotide-binding protein G(o) subunit alpha (Homo sapiens) (P09471 2-354 limits assumed): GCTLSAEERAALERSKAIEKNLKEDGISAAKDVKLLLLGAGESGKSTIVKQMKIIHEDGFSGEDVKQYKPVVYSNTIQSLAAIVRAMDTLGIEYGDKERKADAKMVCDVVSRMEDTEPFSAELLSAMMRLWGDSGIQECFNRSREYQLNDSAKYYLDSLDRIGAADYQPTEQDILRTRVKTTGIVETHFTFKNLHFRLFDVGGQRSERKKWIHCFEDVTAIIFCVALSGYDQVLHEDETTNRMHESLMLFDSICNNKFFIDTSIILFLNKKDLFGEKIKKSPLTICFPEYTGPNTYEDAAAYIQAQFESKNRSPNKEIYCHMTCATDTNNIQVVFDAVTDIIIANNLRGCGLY

[23] = target: T2, Regulator of G-protein signaling 17; assay: Inhibition of RGS17 (unknown origin) GAP activity in presence of GTP by malachite green dye based assay
A549 [24] = assay: Growth inhibition of human A549 cells up to 1 uM measured every 2 hrs over 6 days by live cell imaging based method; type: functional
Procedure, shortened: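 A549 cells trypsinised, counted and seeded at 1000 per well in 24-well plates, then allowed to attach overnight. Treated in triplicate up to 1 μM compound (≤0.2% DMSO, matched DMSO control). Confluence imaged every 2 h for 6 days by live-cell imaging. Confluence change relative to DMSO plotted against concentration; IC50 from linear regression at 0.5 relative growth.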

HEK293 [25] = assay: Inhibition of Galphao interaction with GFP-fused RGS17 (unknown origin) deltaN mutant expressed in HEK293 cells assessed as increase in RGS17 deltaN mutant localization at cytoplasm at 100 uM up to 20 mins by confocal microscopic analysis; type: cell-based; conditions: Homo sapiens; procedure, shortened: as §1
HEK293 [26] = assay: Inhibition of Galphao interaction with GFP-fused RGS17 (unknown origin) deltaN mutant expressed in HEK293 cells assessed as increase in RGS17 deltaN mutant localization at cytoplasm at 10 uM up to 30 mins by confocal microscopic analysis; type: cell-based; conditions: Homo sapiens; procedure, shortened: as §1
[27] = target: T1, Regulator of G-protein signaling 17 (Homo sapiens); assay: Inhibition of Galphao interaction with GFP-fused full length RGS17 (unknown origin) expressed in HEK293 cells assessed as disruption of RGS17 localization at cell membranes at 100 uM after 10 mins by confocal microscopic analysis; type: cell-based
Procedure, shortened: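 HEK293T cells co-transfected with hGαo and N-terminal GFP-fused full-length RGS17, then treated with 100 μM compound in serum-free, phenol-red-free DMEM. RGS17 membrane localisation followed by confocal imaging at 0 and 10 min.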

SMILES | Activity [4] | Activity [5] | IC50 (A549 [7]) | inhibition [8] | IC50 [9] | Activity [10] | inhibition (HEK293 [12]) | growth inhibition (GI) (RWPE-1) | inhibition (HEK293 [13]) | growth inhibition (GI) (Homo sapiens) | growth inhibition (GI) (PC-3 [14]) | Activity [15] | Activity [16] | Activity (HEK293 [17]) | inhibition [18] | Activity (HEK293 [19]) | growth inhibition (GI) (PC-3 [20]) | IC50 [21] | IC50 [23] | inhibition (HEK293 [26]) | other results
Cc1ccc(-n2sc(=O)n(Cc3ccc(F)cc3)c2=O)cc1 |  |  |  |  |  |  |  |  |  |  |  |  |  |  |  |  |  |  |  |  | inhibition (HEK293 [1]): inactive; inhibition (HEK293 [2]): inactive; Activity (HEK293 [3]): Toxic
CC1=C(O)C(=O)C=C2C1=CC=C1[C@@]2(C)CC[C@@]2(C)[C@@H]3C[C@](C)(C(=O)O)CC[C@]3(C)CC[C@]12C [CELASTROL] | 16200 Da | Not Active | 0.69 µM | Dose-dependent effect | 10.5 µM | inactive | Active | Toxic | Active | Dose-dependent effect | inactive | inactive | Active | Non-Toxic | inactive | Non-Toxic | Dose-dependent effect | > 100 µM |  |  | solubility [6]: Insoluble; inhibition (HEK293 [11]): Active
CC(C)=CCC[C@]1(C)C=Cc2c(O)c3c(c(CC=C(C)C)c2O1)O[C@]12C(=C[C@@H]4C[C@H]1C(C)(C)O[C@@]2(C/C=C(/C)C(=O)O)C4=O)C3=O [GAMBOGIC ACID] |  |  |  |  |  |  |  |  |  |  |  |  |  |  |  |  |  |  | 10 µM |  | Activity [22]: Active
O=c1c(-c2cc(O)c(O)c(O)c2)coc2cc(O)c(O)c(O)c12 [IRIGENOL] | 16200 Da | Active |  | Dose-dependent effect | 47.2 µM | inactive |  |  |  |  |  | inactive | inactive | Non-Toxic |  | Non-Toxic |  | 81.8 µM | 35 µM | Active | growth inhibition (GI) (A549 [24]): inactive; inhibition (HEK293 [25]): Active
C[n+]1cc2c3c(ccc2c2ccc4cc5c(cc4c21)OCO5)OCO3 [SANGUINARIUM] | 16200 Da | Active | 0.61 µM | Dose-dependent effect | 72.8 µM | inactive | Active | Toxic | Active | Dose-dependent effect | inactive | inactive | inactive | Non-Toxic | inactive | Non-Toxic | Dose-dependent effect | > 100 µM | 12 µM | Active | inhibition [27]: inactive
